Screening data (PubChem BioAssay)
Rows were chosen to be rich in hits. Some 2.9% of all compounds tested hit in one or more screens of this group.
Apaf1 inhib – human Apaf-1 inhibition; O14727; reconstituted apoptosome caspase-3 activity, DEVD-Rh110 fluorescence; inhibition, % at 20 µM; 330,000 tested, 0.71% active; AID 489030; active = inhibition of at least 40% at 20 µM;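 note: plate controls were DMSO wells for no effect and DEVD-CHO caspase inhibitor wells for full effect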
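Assay system – apoptosome proteins · Medium – Hepes buffer, pH 7.5 · Also added – cytochrome c with DEVD-Rh110 · Timing – 30 min compound preincubation, 50 min activation, room temperature · Detection – Rh110 fluorescence, excitation 480 nm, emission 540 nm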
UBC13 polyUb – blocks human UBC13 polyubiquitin chain formation | P61088 | inhibition, % at 20 µM | TR-FRET | 330,000 tested, 0.47% active; in the data active = inhibition above about 45%, passing the limit was not always enough
Target sequence (P61088 whole entry, looked up): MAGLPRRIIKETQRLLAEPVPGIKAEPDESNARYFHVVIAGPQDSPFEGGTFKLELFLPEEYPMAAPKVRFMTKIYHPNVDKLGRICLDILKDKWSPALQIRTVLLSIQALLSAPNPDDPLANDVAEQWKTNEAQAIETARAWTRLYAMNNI
MEKK3 PB1 HTS – MEKK3-MEK5 PB1 interaction, increase or decrease; bead-based flow cytometry, Alexa488-MEK5 binding to MEKK3; actives lie on both sides; 0 = blocked by unlabeled MEK5, 100 = vehicle; binding response (% of control), % at 10 µM; Q99759; 290,000 tested, 1.4% active;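 active = binding response more than 3 SD above or below the average of its plate-row segment, actives on both sides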;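 note: Alexa488 bead fluorescence after subtracting the streptavidin-only scavenger bead signal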
MEKK2 WT-MEK5 – raises or lowers MEK5 binding to wildtype human MEKK2 PB1 domain. AID 1531. 290,000 tested, 1.1% active. bead flow cytometry, Alexa488-MEK5 binding to MEKK2 WT; actives lie on both sides. binding response (% of control), % at 10 µM. Q9Y2U5; in the data active = binding response below about 67% or above about 130%
MEKK2mut PB1 HTS – signal of MEK5 binding to mutant human MEKK2 PB1 domain | bead flow cytometry, Alexa488-MEK5 binding to MEKK2 mutant | percent response, % at 10 µM | 290,000 tested, 0.35% active | AID 1530; in the data active = percent response above about 24%, passing the limit was not always enough
Apaf-1 inh conf – Apaf-1 inhibition, single-dose confirmed | shares compounds with Apaf1 inhib | reconstituted apoptosome, caspase-3 DEVD-Rh110 fluorescence | inhibition, % at 20 µM | 1,800 tested, 25% active | AID 504614;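 active = mean inhibition of at least 40% at 20 µM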;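 note: plate controls were DMSO wells for no effect and DEVD-CHO caspase inhibitor control wells for full effect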
Rh110 interf inh – interferes with Rh110 fluorescence, flagging false Apaf-1 inhibitors; Rh110 fluorescence interference, quenched caspase reaction; 1,800 tested, under 10 active; activation (fluorescence interference), % at 20 µM; shares compounds with Apaf1 inhib;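 active = signal rise of 40% or more at 20 µM, treated as a fluorescence artifact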
* = called active by the depositor; / = no result shown.

SMILES	Apaf1 inhib	UBC13 polyUb	MEKK3 PB1 HTS	MEKK2 WT-MEK5	MEKK2mut PB1 HTS	Apaf-1 inh conf	Rh110 interf inh
O=C(Oc1ccc[nH]c1=O)c1cc([N+](=O)[O-])cc([N+](=O)[O-])c1	93*	-10	96	89	10	12	6
Cc1cc(-c2ccc(S(=O)(=O)N(C)Cc3ccccc3)cc2)on1	8	-4	101	101	2	/	/
CN(C)c1ccc(N/C=C/C(=O)C(C)(C)C)cc1	53*	-18	100	102	3	-3	-3
Cc1ccc(S(=O)(=O)C2(C(=O)N3CCN(c4cc(C)ccc4C)CC3)CC2)cc1	-2	-6	98	99	1	/	/
Cc1nn(CCc2nn[nH]n2)c2nc(-c3ccc(C4CCCCC4)cc3)cc(C(F)(F)F)c12	60*	-20	112	85	-10	32	13
COc1ccc(-n2cc(CN3CCCC3)c(-c3cccc(F)c3)n2)cc1	-9	23	93	112	8	/	/
CCC(=Nc1ccc(N)cc1)C1=C(O)C(C(=O)OC)C(C)(C)CC1=O (centres undefined)	61*	-7	99	100	3	19	2
COCCCNC(=O)c1c(N)n(-c2ccccc2)c2nc3ccccc3nc12	84*	-27	97	97	-8	29	10
COc1ccc(OC)c(NC(=O)C2CCCN(S(C)(=O)=O)C2)c1 (centres undefined)	-10	-4	105	107	11	/	/
CN(CCO)c1nc(N)c2c(N)nc3c(c2c1C#N)CC(=O)N3Cc1cccs1	77*	-14	107	104	-2	15	4
CCN(CC)CCN(C(=O)c1ccc2c(c1)CCCC2)c1nc2ccc(C)cc2s1	51*	8	108	148*	31*	11	7
Clc1ccc(/C=N/Nc2ncnc3ccccc23)cc1Cl	43*	-10	/	/	/	33	14
Nc1cccc2cnccc12	67*	-53	97	99	-2	15	1
Cn1c(SCC(=O)Nc2cccnc2)nnc1-c1ccccc1F	0	-1	99	99	-2	/	/
COC(=O)c1c(N)n(-c2ccc(NC(C)=O)cc2)c2nc3ccccc3nc12	49*	-31	95	96	-3	24	4
COc1ccc(Cn2c(N)c(S(=O)(=O)c3cccs3)c3nc4ccccc4nc32)cc1	-8	8	109	113	3	/	/
COCCn1c(N)c(C(=O)NCC2CCCO2)c2nc3ccccc3nc21 (centres undefined)	75*	-1	108	110	6	30	5
CCN1CCN(CC(=O)Nc2cc(S(=O)(=O)N(CC)c3ccccc3)ccc2Cl)CC1	12	10	/	/	/	/	/
CC(=O)O[C@H]1CC(C)(C)C(=C=C/C(C)=C/C=C/C(C)=C/C=C/C=C(C)/C=C/C=C(\C)C(=O)C[C@@]23O[C@]2(C)C[C@@H](O)CC3(C)C)[C@](C)(O)C1	-3	-86	92	87	-6	/	/
Cc1ccc(NC(=O)COC(=O)c2c(-c3ccccc3)noc2C)c(C)c1	18	0	/	/	/	/	/
COc1ccc(/C=C/C(=O)OCC(=O)Nc2ccc(N3CCOCC3)cc2)cc1OC	-25	16	93	96	-9	/	/
CCC(CC)C(=O)N1N=C(c2ccc(NS(C)(=O)=O)cc2)CC1c1ccc(C)cc1 (centres undefined)	6	31	99	90	-4	/	/
CCN1CCN(c2cc(C)nc(-c3ccccc3O)n2)CC1	-8	9	98	110	4	/	/
Cc1cc(S(=O)(=O)Nc2ccc(C(=O)NCc3ccncc3)cc2)ccc1F	-2	-6	/	/	/	/	/
O=C1Cc2cc(S(=O)(=O)N3CCNCC3)ccc2N1	40*	-4	/	/	/	10	6
SMILES	Apaf1 inhib	UBC13 polyUb	MEKK3 PB1 HTS	MEKK2 WT-MEK5	MEKK2mut PB1 HTS	Apaf-1 inh conf	Rh110 interf inh
COCc1cc(CN2CCCC(C(=O)Nc3ccc(-c4ccco4)cc3)C2)ccc1OC (centres undefined)	17	4	102	127	16	/	/
COC(C[C@H]1O[C@@H]1C(=O)[C@H](C)OCc1ccccc1)OC	48*	3	95	94	-6	1	1
CCOC(=O)[C@@H]1[C@H]2COc3ccc(Br)cc3[C@@H]2N2C(=O)N(c3ccc(C(F)(F)F)cc3)C(=O)[C@]12C	11	-16	100	87	-7	/	/
COc1cccc(Cn2c(N)c(C#N)c3nc4ccccc4nc32)c1OC	92*	-6	107	96	-2	11	8
CC(Cc1ccsc1)NC(=O)CCc1nnc(CCc2ccccc2)o1 (centres undefined)	-14	7	105	108	9	/	/
COCCOc1cc(NCc2ccccc2)c2ncn(C(C)C)c2c1	68*	-7	/	/	/	29	1
COCCNC(=S)Nc1ccc2nc(N3CCN(C)CC3)cc(C)c2c1	11	1	104	116	13	/	/
CSc1ccc(CN(C)C(=O)CSCC(=O)Nc2cc(C)on2)cc1	48*	14	98	106	6	36	-2
CC(C)Cn1c(N)c(C(=O)NCC2CCCO2)c2nc3ccccc3nc21 (centres undefined)	65*	-7	90	91	-8	30	10
O=C1C(NS(=O)(=O)c2cccs2)=C(N2CCN(c3cccc(Cl)c3)CC2)C(=O)c2ccccc21	58*	-68	102	96	-5	33	14
Cc1cc(C)cc(NC(=O)COC(=O)c2cc(=O)[nH]c(=O)[nH]2)c1	3	35	104	106	3	/	/
COc1ccc(CN2CC(C(=O)NCc3cccc(OC)c3)CC2=O)cc1 (centres undefined)	67*	5	104	104	-6	11	4
O=C(C1=C[C@H](c2coc3ccccc3c2=O)C[C@H](OCc2ccc(CO)cc2)O1)N1CCN(Cc2ccc3c(c2)OCO3)CC1	21	12	104	110	11	/	/
CCN(CC(=O)Nc1c(F)cccc1F)C(=O)CNC(=O)c1ccc2c(c1)OCO2	53*	18	102	107	9	31	2
COc1cc2c(cc1NC(=O)c1cc(-c3cccnc3)nc3ccc(C)cc13)oc1ccccc12	-6	1	98	91	-2	/	/
COc1cccc(OC)c1C(=O)Nc1sc2c(c1C(N)=O)CCN(Cc1ccccc1)C2	8	2	102	99	2	/	/
COc1ccc(-c2cc(=O)[nH][nH]2)cc1OC	77*	-22	95	95	0	13	-6
C=CC[C@@H](CC(=O)N[C@H](CO)Cc1ccccc1)C(=O)N[C@@H](COC(=O)[C@@H](CC=C)CC(=O)OC(C)(C)C)Cc1ccccc1	17	2	/	/	/	/	/
O=C1NC2(CCCC2)C(=O)N1CC(=O)N(Cc1ccccc1)c1ccccc1	1	-7	/	/	/	/	/
CCCCc1cc(=O)oc2cc(OCC(=O)NCCN3CCOCC3)c(Cl)cc12	61*	0	98	100	0	11	6
